Source: ChEMBL document CHEMBL1143260, “Substrate specificity and screening of the integral membrane protease Pla” (Bioorg Med Chem Lett, 2008)
Activity calls are given as the source filed them. No cut-off for these calls is given here. Residues, ends and D or L forms follow the SMILES beside them. *: point of attachment. X1 = CN(C)c1ccc(/N=N/c2ccc(C(=O)*)cc2)cc1; EDANS = O=S(=O)(O)c1cccc2c(NCCN*)cccc12

Assays:
[1] = target: Tissue-type plasminogen activator (Homo sapiens) (UniProt P00750); assay: Hydrolysis activity of plasminogen activator by LC-MS analysis
Chain of Tissue-type plasminogen activator (Homo sapiens) (P00750 36-562 limits assumed): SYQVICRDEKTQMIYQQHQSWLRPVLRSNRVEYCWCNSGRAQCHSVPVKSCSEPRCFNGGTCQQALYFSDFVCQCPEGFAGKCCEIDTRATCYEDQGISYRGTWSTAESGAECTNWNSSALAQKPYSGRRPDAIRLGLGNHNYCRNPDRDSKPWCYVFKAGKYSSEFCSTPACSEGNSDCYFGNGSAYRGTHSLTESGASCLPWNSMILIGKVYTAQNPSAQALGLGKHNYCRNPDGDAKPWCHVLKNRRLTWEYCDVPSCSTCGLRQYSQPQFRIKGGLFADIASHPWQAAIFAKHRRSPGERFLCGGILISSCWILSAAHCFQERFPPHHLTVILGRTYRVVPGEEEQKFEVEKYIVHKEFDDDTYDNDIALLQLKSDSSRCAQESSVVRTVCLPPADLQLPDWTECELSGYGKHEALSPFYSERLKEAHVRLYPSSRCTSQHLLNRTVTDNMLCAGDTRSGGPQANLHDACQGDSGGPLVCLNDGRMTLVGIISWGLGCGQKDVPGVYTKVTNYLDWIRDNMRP
Procedure, shortened: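 Peptides were incubated with Pla, and the reaction mixtures were analysed by LC-MS. Cleavage was assigned from product retention time and mass, for example a DABCYL-Arg-OH fragment.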

[2] = target: Tissue-type plasminogen activator (Homo sapiens) (UniProt P00750); assay: Inhibition of recombinant plasminogen activator assessed as conversion of plasminogen to plasmin in fibrinolytic assay
Procedure, shortened: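 Fibrin plate functional assay: purified Pla was pre-incubated with the peptide, dissolved in DMSO or water and tested in 2-fold dilutions. Samples were spotted onto an opalescent fibrin film containing plasminogen. No-peptide spots served as controls.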

[3] = target: Urokinase-type plasminogen activator (Homo sapiens) (UniProt P00749); assay: Inhibition of urokinase-type plasminogen activator
[4] = target: Tissue-type plasminogen activator (Homo sapiens) (UniProt P00750); assay: Inhibition of purified recombinant plasminogen activator by fluorometric assay
[5] = target: T1, Plasminogen activator (Yersinia pestis) (UniProt P17811); assay: Inhibition of plasminogen activator in Yersinia pestis by fluorometric assay
T1 sequence (whole entry): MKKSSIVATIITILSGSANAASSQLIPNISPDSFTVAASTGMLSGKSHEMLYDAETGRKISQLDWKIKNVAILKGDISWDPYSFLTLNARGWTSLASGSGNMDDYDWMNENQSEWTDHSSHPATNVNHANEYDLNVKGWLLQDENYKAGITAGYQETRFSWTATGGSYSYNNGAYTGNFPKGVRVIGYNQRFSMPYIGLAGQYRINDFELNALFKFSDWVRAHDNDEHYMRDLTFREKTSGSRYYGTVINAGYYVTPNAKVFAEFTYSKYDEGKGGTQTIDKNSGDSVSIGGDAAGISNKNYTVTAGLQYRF

[6] = target: T1, Plasminogen activator (Yersinia pestis); assay: Inhibition of plasminogen activator in Yersinia pestis assessed as conversion of plasminogen to plasmin in fibrinolytic assay
Procedure, shortened: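 Fibrin plate assay. Purified recombinant Pla was pre-incubated with the peptide in 2-fold dilutions (dissolved in DMSO or water), then spotted onto an opalescent fibrin film. Pla converts plasminogen to plasmin, and fibrinolysis appears as a clear spot. Inhibition was judged against spots with no peptide added.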

SMILES	Activity [1]	Activity [2]	Activity [3]	Activity [4]	Activity [5]	Activity [6]
CC[C@H](C)[C@H](NC(=O)[C@H](CCCNC(=N)N)NC(=O)[C@H](CCCNC(=N)N)NC(=O)c1ccc(/N=N/c2ccc(N(C)C)cc2)cc1)C(=O)NCCNc1cccc2c(S(=O)(=O)O)cccc12	Active	Active				
CC[C@H](C)[C@H](NC(=O)[C@H](CCCNC(=N)N)NC(=O)[C@H](CCCNC(=N)N)NC(=O)c1ccc(/N=N/c2ccc(N(C)C)cc2)cc1)C(=O)O	Active	inactive				
CN(C)c1ccc(/N=N/c2ccc(C(=O)N[C@@H](CCCNC(=N)N)C(=O)N[C@@H](CCCNC(=N)N)C(=O)O)cc2)cc1	inactive	inactive				
CC[C@H](C)[C@H](NC(=O)[C@H](CCCNC(=N)N)NC(=O)[C@H](CCCNC(=N)N)NC(=O)c1ccc(/N=N/c2ccc(N(C)C)cc2)cc1)C(=O)N[C@@H](CC(=O)O)C(=O)NCCNc1cccc2c(S(=O)(=O)O)cccc12 (X1-RRID-{EDANS})	Active	Active				
CC[C@H](C)[C@H](NC(=O)[C@H](CCCNC(=N)N)NC(=O)[C@H](CCCNC(=N)N)NC(=O)c1ccc(/N=N/c2ccc(N(C)C)cc2)cc1)C(=O)N[C@@H](CC(N)=O)C(=O)O (X1-RRIN-OH)	Active	inactive				
CC[C@H](C)[C@H](NC(=O)[C@H](CCCNC(=N)N)NC(=O)[C@H](CCCNC(=N)N)NC(=O)c1ccc(/N=N/c2ccc(N(C)C)cc2)cc1)C(=O)N[C@@H](CC(N)=O)C(=O)N[C@@H](CCCNC(=N)N)C(=O)O (X1-RRINR-OH)	Active	inactive				
CC[C@H](C)[C@H](NC(=O)[C@H](CCCNC(=N)N)NC(=O)[C@H](CCCNC(=N)N)NC(=O)c1ccc(/N=N/c2ccc(N(C)C)cc2)cc1)C(=O)N[C@@H](CC(N)=O)C(=O)N[C@@H](CCCNC(=N)N)C(=O)N[C@@H](CCC(=O)NCCNc1cccc2c(S(=O)(=O)O)cccc12)C(N)=O (X1-RRINRE(EDANS)-NH2)	Active	Active	inactive	Active	Active	Active
CC[C@H](C)[C@H](NC(=O)[C@H](CCCNC(=N)N)NC(=O)[C@H](CCCNC(=N)N)NC(=O)c1ccc(/N=N/c2ccc(N(C)C)cc2)cc1)C(=O)N[C@@H](CC(N)=O)C(=O)N[C@@H](CCCNC(=N)N)C(=O)N[C@@H](CCC(=O)O)C(=O)NCCNc1cccc2c(S(=O)(=O)O)cccc12 (X1-RRINRE-{EDANS})	Active	Active				
